Assay results as given in ChEMBL document CHEMBL1944636, “Inhibition of hepatitis C virus NS5B polymerase by S-trityl-L-cysteine derivatives” (Eur J Med Chem, 2012).
Activity calls are given as the source filed them. The calls are words filed in the database; no cut-off is given here.

Columns and labels:
Hepatitis C virus [1] = test: Inhibition of HCV genotype 1b recombinant N-His-tagged NS5B Cdelta21 polymerase expressed in Escherichia coli DH5alpha using [alpha-32P]UTP at 100 uM after 60 mins by liquid scintillation counting; set-up: species or system Hepatitis C virus subtype 1b; details: for inhibition at 100 µM: DH5-alpha, 1 h
How it was run: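 Primer-dependent elongation with 100 ng NS5BCΔ21 in 20 mM Tris-HCl pH 7.0, 100 mM NaCl, 100 mM Na-glutamate, 1 mM MnCl₂, 0.25 μM polyrA/U₁₂, 20 μM UTP plus [α-³²P]UTP. Compound at 100 μM, 60 min at 30 °C. TCA/pyrophosphate stop, GF-B filter capture, scintillation counting. Percent of DMSO control, at least two independent measurements in duplicate.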

[2] = Cytotoxicity against hamster BHK cells assessed as cell viability at 100 uM after 42 hrs by luciferase reporter gene assay; format: cell-based, Mesocricetus auratus; details: read-out: Activity
How it was run: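 BHK-NS5B-FRLuc reporter cells (DMEM, 10% FBS, 1 mg/mL G418, 10 μg/mL blasticidin) were plated at 1 × 10⁴/well with 100 μM compound or 1% DMSO for 42 h. Viability was taken as firefly luciferase level versus DMSO controls using Dual-Glo read-out. Three independent experiments in duplicate.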

Hepatitis C virus [3] = test: Antiviral activity against HCV genotype 1b infected in human HuH7/Rep-Feo1b cells assessed as inhibition of viral replication at 100 uM after 42 hrs by luciferase reporter gene assay; format: functional, Hepacivirus hominis; details: Huh-7, 42 h
How it was run: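 Huh7/Rep-Feo1b replicon cells (DMEM, 10% FCS, 0.5 mg/mL G418, 37 °C, 5% CO2) seeded at 1 × 10⁴/well and exposed to 100 μM compound or DMSO for 42 h, 1.0% DMSO final. Replication was read as firefly luciferase signal relative to DMSO controls. Mean of three independent experiments in duplicate.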

[4] = Cytotoxicity against human HuH7 cells assessed as cell viability at 100 uM after 42 hrs by MTS assay; format: cell-based, Huh-7; details: read-out: Activity
How it was run: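 Viability of Huh7/Rep-Feo1b replicon cells was measured by colorimetric MTS read-out after 42 h with 100 μM compound. Cells were seeded at 1 × 10⁴/well, DMSO was 1.0% final, and culture was at 37 °C, 5% CO2. Values relative to DMSO controls, three independent experiments in duplicate.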

Hepatitis C virus [5] = test: Inhibition of HCV genotype 1b recombinant N-His-tagged NS5B Cdelta21 polymerase expressed in Escherichia coli DH5alpha using [alpha-32P]UTP after 60 mins by liquid scintillation counting; set-up: species or system Hepatitis C virus subtype 1b; details: DH5-alpha, 1 h
How it was run: (§1)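 NS5BCΔ21 (genotype 1b, N-His, from E. coli DH5α, Ni-NTA purified), 100 ng, elongates polyrA/U₁₂ with 20 μM UTP/[α-³²P]UTP and 1 mM MnCl₂ at pH 7.0, 60 min at 30 °C. Counted on filters by scintillation. IC50 from nonlinear fits of 8–12 concentrations in duplicate, two independent experiments.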

Hepatitis C virus [6] = test: Inhibition of HCV genotype 1b NS5B polymerase expressed in BHK cells at 100 uM after 42 hrs by luciferase reporter gene assay; set-up: species or system Hepatitis C virus subtype 1b
How it was run: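 Intracellular NS5B RdRp activity was read in BHK-NS5B-FRLuc reporter cells, 1 × 10⁴/well, treated 42 h with 100 μM compound or 1% DMSO at 37 °C, 5% CO2. Dual-Glo luciferase read-out; inhibition is percent reduction of Renilla-to-firefly luminescence ratio against DMSO controls. Three independent experiments in duplicate.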

[7] = Inhibition of HCV NS5B polymerase; set-up: species or system Hepacivirus hominis; how it was run: as §1

| SMILES | inhibition at 100 µM (Hepatitis C virus [1]) [%] | further results |
| --- | --- | --- |
| N[C@@H](CSC(c1ccccc1)(c1ccccc1)c1ccccc1)C(=O)O [S-TRITYL-L-CYSTEINE] | 12.6 | – |
| CCCc1ccc(C(SC[C@H](N)C(=O)O)(c2ccccc2)c2ccccc2)cc1 | 36.9 | – |
| N[C@@H](CSC(c1ccccc1)(c1ccccc1)c1ccc(C2CCCCC2)cc1)C(=O)O | 20.5 | – |
| Cc1ccc(C(SC[C@H](N)C(=O)O)(c2ccccc2)c2ccccc2)cc1 | 23.1 | – |
| CSc1ccc(C(SC[C@H](N)C(=O)O)(c2ccccc2)c2ccccc2)cc1 | 44.3 | – |
| CCCCCc1ccc(C(SC[C@H](N)C(=O)O)(c2ccccc2)c2ccccc2)cc1 | 28.3 | – |
| N[C@@H](CSC(c1ccccc1)(c1ccccc1)c1ccc(Br)cc1)C(=O)O | 20.2 | – |
| NCCSC(c1ccccc1)(c1ccccc1)c1ccc2ccccc2c1 | 33.3 | – |
| CCc1ccc(C(SCCN)(c2ccccc2)c2ccccc2)cc1 | 28.7 | – |
| CC(C)(C)c1ccc(C(SC[C@H](N)C(=O)O)(c2ccccc2)c2ccccc2)cc1 | 22.6 | – |
| CCC(C)C(SC[C@H](N)C(=O)O)(c1ccccc1)c1ccccc1 (stereo partly drawn) | 34 | – |
| CCCc1ccc(C(SCCN)(c2ccccc2)c2ccccc2)cc1 | 27.4 | – |
| CCc1ccc(C(SC[C@H](N)C(=O)O)(c2ccccc2)c2ccccc2)cc1 | 36.8 | – |
| NCCSC(c1ccccc1)(c1ccccc1)c1ccc(-c2ccccc2)cc1 | 36 | – |
| CC(C)(SC(c1ccccc1)(c1ccccc1)c1ccccc1)[C@H](N)C(=O)O | 76.7 | viability at 42 h, 100 µM [2]: 100%; inhibition at 100 µM (Hepatitis C virus [3]): 91.2%; viability at 42 h, 100 µM [4]: 74.1%; IC50 (Hepatitis C virus [5]): 24.6 µM; inhibition at 100 µM (Hepatitis C virus [6]): 84.3% |
| CC(C)C(SC[C@H](N)C(=O)O)(c1ccccc1)c1ccccc1 | 22.5 | – |
| CCC(CC)C(SC[C@H](N)C(=O)O)(c1ccccc1)c1ccccc1 | 33.1 | – |
| CC(C)c1ccc(C(SC[C@H](N)C(=O)O)(c2ccccc2)c2ccccc2)cc1 | 31.2 | – |
| CCCOc1ccc(C(SC[C@H](N)C(=O)O)(c2ccccc2)c2ccccc2)cc1 | 14 | – |

| SMILES | inhibition at 100 µM (Hepatitis C virus [1]) [%] | further results |
| --- | --- | --- |
| N[C@@H](CSC(c1ccccc1)(c1ccccc1)c1ccc2ccccc2c1)C(=O)O | 14.7 | – |
| CCCC(SC[C@H](N)C(=O)O)(c1ccccc1)c1ccccc1 | 19.1 | – |
| CN(C)[C@@H](CSC(c1ccccc1)(c1ccccc1)c1ccccc1)C(=O)O | 17.2 | – |
| NCCSC(c1ccccc1)(c1ccccc1)c1ccc(I)cc1 | 36.7 | – |
| N[C@@H](CSC(c1ccccc1)(c1ccccc1)c1ccc(-c2ccccc2)cc1)C(=O)O | 22.4 | – |
| CCCCc1ccc(C(SC(C)(C)[C@H](N)C(=O)O)(c2ccccc2)c2ccccc2)cc1 | 22 | – |
| CCCOc1ccc(C(SC(C)(C)[C@H](N)C(=O)O)(c2ccccc2)c2ccccc2)cc1 | – | inhibition (Hepatitis C virus [1]; Hepatitis C virus subtype 1b): inactive |
| CCCCCCc1ccc(C(SC[C@H](N)C(=O)O)(c2ccccc2)c2ccccc2)cc1 | 16.1 | – |
| CSc1ccc(C(SCCN)(c2ccccc2)c2ccccc2)cc1 | 24 | – |
| N[C@@H](CSC(c1ccccc1)(c1ccccc1)c1ccc(Cl)cc1)C(=O)O | 28.3 | – |
| N[C@@H](CSC(c1ccccc1)(c1ccccc1)c1ccc(C(=O)O)cc1)C(=O)O | 30.9 | – |
| CCCCc1ccc(C(SC[C@H](N)C(=O)O)(c2ccccc2)c2ccccc2)cc1 | 60 | IC50 (Hepatitis C virus [5]): 39.7 µM |
| N[C@@H](CSC(c1ccccc1)(c1ccccc1)c1cccs1)C(=O)O | 23.4 | – |
| CC(C)(SC(c1ccccc1)(c1ccccc1)c1ccccc1)[C@@H](N)C(=O)O | 82.8 | viability at 42 h, 100 µM [2]: 100%; inhibition at 100 µM (Hepatitis C virus [3]): 89.5%; viability at 42 h, 100 µM [4]: 72.6%; IC50 (Hepatitis C virus [5]): 22.3 µM; inhibition at 100 µM (Hepatitis C virus [6]): 85.4% |
| N[C@H](CSC(c1ccccc1)(c1ccccc1)c1ccccc1)C(=O)O | 17 | – |
| N[C@@H](CSC(c1ccccc1)(c1ccccc1)c1ccc(C(F)(F)F)cc1)C(=O)O | 43.5 | – |
| N[C@@H](CSC1(c2ccc(Cl)cc2)c2ccccc2-c2ccccc21)C(=O)O | – | pIC50 [7]: 4.33 |
| Cc1ccc(C(SCCN)(c2ccccc2)c2ccccc2)cc1 | 31.7 | – |
